Assay: Inhibitory concentration against rat Calcium-activated potassium channel (IKca)
Summary of the method: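 IC50 taken as the mean of at least two separate experiments, each run in triplicate.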

Row | Structure (SMILES) | IC50 [nM]
1 | CNC1=C(C(=O)OC)C(c2cccc(Cl)c2Cl)C2=C(COC2=O)C1 (stereo not given) | 400
2 | COC(=O)C1=C(C)CC(C)=C(C(=O)OC)C1C1CCCCC1 | > 1000
3 | COC(=O)C1=C(C)CC(C)=C(C(=O)O)C1c1ccc(Cl)c(C(F)(F)F)c1 (stereo not given) | > 1000
4 | CCO/C(O)=C1/C(=O)CC2=C(C(=O)OC2)C1c1ccccc1Cl (stereo not given) | 200
5 | CNC1=C(C(=O)OC)C(c2cccc([N+](=O)[O-])c2)C2=C(COC2=O)C1 (stereo not given) | 200
6 | COC(=O)C1=C(C)CC(C)=C(C(=O)OC)C1c1cc(Cl)cc(Cl)c1 | 100
7 | COC(=O)C1=C(C)CC(C)=C(C(=O)OC(C)(C)C)C1c1ccc(Cl)c(C(F)(F)F)c1 (stereo not given) | > 1000
8 | CNC1=C(C(=O)OC)C(c2ccc(C(F)(F)F)cc2)C(C(=O)OC)=C(C)C1 (stereo not given) | 200
9 | CCO/C(O)=C1/C(=O)CC2=C(C(=O)OC2)C1c1ccc(Cl)c(C(F)(F)F)c1 (stereo not given) | 40
10 | COC(=O)C1=C(C)CC(C)=C(C(=O)OC)C1c1cccnc1 | > 1000

Stronger by IC50, values ahead:

Row | IC50 [nM] | Structure (SMILES)
11 | 20 | CNC1=C(C(=O)OC)C(c2ccc([N+](=O)[O-])cc2)C(C(=O)OC)=C(C)C1 (stereo not given)
12 | 1.5 | COC(=O)C1=C(C)CC(C)=C(C(=O)OC)C1c1ccc(Cl)c(C(F)(F)F)c1
13 | 25 | CNC1=C(C(=O)OC)C(c2cccc([N+](=O)[O-])c2)C(C(=O)OC)=C(C)C1 (stereo not given)
14 | 8 | COC(=O)C1=C(C)CC2=C(C(=O)OC2)C1c1ccc(Cl)c(C(F)(F)F)c1 (stereo not given)
15 | 30 | COC(=O)C1=C(C)CC(C)=C(C(N)=O)C1c1ccc(Cl)c(C(F)(F)F)c1 (stereo not given)

— ChEMBL document CHEMBL1144251, “IKCa-channel blockers. Part 2: discovery of cyclohexadienes” (Bioorg Med Chem Lett, 2005)
